Rows were chosen to be rich in hits. Some 4.5% of all compounds tested hit in one or more screens of this group.
CHO parental Ca – ATP-evoked calcium signal inhibitors, parental CHO, primary screen, counter-screen for OX1R antagonist project, cell-based, fluorescence, Fluo-8 calcium dye; 0.63% of 330,000 active; inhibition, % at 5.6 µM; parental CHO-K1, ATP-induced calcium, Fluo-8 fluorescence;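 active = inhibition above that plate's mean sample inhibition plus 3 SD, cut at about 26% in these data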
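Assay system – parental CHO cells · Reagent – ATP stimulus · Detection – intracellular calcium via Fluo-8 no-wash fluorescent dye · Evaluation – percent inhibition of ATP-evoked calcium rise, normalized to controls · Controls – ATP wells versus no-ATP DMSO wells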
OX1R antag-1 – OX1R (HCRTR1) antagonists, primary screen, fluorescence, CHO/OX1R cells, Fluo-8 calcium, orexin A | Orexin/Hypocretin receptor type 1 (Homo sapiens), O43613 | Fluo-8 calcium fluorescence | inhibition, % at 5 µM | 0.43% of 330,000 active;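 active = inhibition above its plate's threshold, mean inhibition of all tested compounds on the plate plus 3 SD, cut at about 37% in these data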
Target sequence (O43613 whole entry, looked up): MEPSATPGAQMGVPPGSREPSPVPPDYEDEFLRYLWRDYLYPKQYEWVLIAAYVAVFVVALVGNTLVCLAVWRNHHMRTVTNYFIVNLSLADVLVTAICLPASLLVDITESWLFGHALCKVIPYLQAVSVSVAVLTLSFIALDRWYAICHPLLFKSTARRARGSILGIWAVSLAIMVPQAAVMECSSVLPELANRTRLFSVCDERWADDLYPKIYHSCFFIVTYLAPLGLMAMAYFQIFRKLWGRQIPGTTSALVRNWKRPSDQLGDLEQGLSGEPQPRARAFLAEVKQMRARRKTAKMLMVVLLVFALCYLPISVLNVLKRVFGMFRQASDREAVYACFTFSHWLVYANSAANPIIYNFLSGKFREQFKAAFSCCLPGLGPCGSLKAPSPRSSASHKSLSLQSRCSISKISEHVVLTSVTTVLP
TAAR1 agonist – human TAAR1 agonists, primary screen, Fluo-8 calcium fluorescence, CHO RD-HGA16 cells; Trace amine-associated receptor 1 (Homo sapiens), Q96RJ0; vehicle wells 0%, saturating PEA agonist 100%; activation, % at 3 µM; 0.99% of 360,000 active;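 active = activation above the mean activation of all test compounds in the run plus 3 SD, cut at about 38% in these data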
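Assay system: CHO-derived RD-HGA16 cells with stable Gα16 and human TAAR1; timing: 17-24 h seeding, 75 min 37 °C dye, 30 min RT; read-out: % activation from peak over basal fluorescence ratio, DMSO-to-PEA scaled; measured by: kinetic Fluo-8 calcium fluorescence; benchmarks: low control DMSO, high control PEA (EC100); doses: 3 µM single concentration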
TAAR1 antag – human TAAR1 antagonists, primary screen, Fluo-8 calcium fluorescence, CHO RD-HGA16 cells. Trace amine-associated receptor 1 (Homo sapiens), Q96RJ0. antagonist. inhibition, % at 3 µM. 1.5% of 360,000 active. AID 624466, 2012;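 active = inhibition above a per-plate cutoff, the mean inhibition of test compounds on that plate plus 3 SD, cut at about 49% in these data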
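Test system: hTAAR1-expressing CHO RD-HGA16 cells, Gα16-coupled; Probe or stimulus: EC80 β-phenethylamine stimulus; Compound dosing: single nominal final test compound concentration of 3 µM; Timing: 140 s kinetic read after compound, 140 s after agonist; Signal: Fluo-8 calcium-sensitive fluorescence; Measure: % inhibition of agonist calcium response; Controls: DMSO and EC80 PEA controls.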
OX1R antag-2 – antagonists of human orexin 1 receptor (OX1R). OX1R-expressing cells, FRET antagonist read-out. inhibition, % at 6.6 µM. 1.8% of 330,000 active; in the data active = inhibition mostly above about 38%, no sharp cut-off; inactive = mostly below about 40%
GPR7 antag – GPR7 receptor antagonists, primary screen, cell-based, fluorescence, single concentration; AID 1861, 2009; Neuropeptides B/W receptor type 1 (Homo sapiens), P48145; inhibition, % at 4.4 µM; GPR7-expressing cells, fluorescence antagonist assay; 1.1% of 290,000 active; in the data active = inhibition above about 16%, passing the limit was not always enough;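 also: cells stimulated with the agonist NPW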
A number is an active result; i = inactive; nt = no result given.

SMILES	CHO parental Ca	OX1R antag-1	TAAR1 agonist	TAAR1 antag	OX1R antag-2	GPR7 antag
COC(=O)C1=CO[C@@H](O[C@@H]2O[C@H](CO)[C@@H](O)[C@H](O)[C@H]2O)C2C1CC(O)O[C@H]2C (stereo partly specified)	i	i	i	i	i	nt
Cc1cccc(N2CCN(S(=O)(=O)c3ccc4c(c3)NC(=O)C(C)S4)CC2)c1C (stereo unspecified)	i	i	i	i	i	i
Cc1ccc2[nH]c3c(N4CCN(Cc5ccccc5)CC4)ncnc3c2c1	i	i	i	i	80	i
O=C(NN1CCOCC1)c1cnn2c(C(F)F)cc(-c3ccccc3)nc12	i	i	i	i	40	i
CC(NC(=O)c1ccco1)C(=O)OCC(=O)N1CCCCCC1 (stereo unspecified)	i	i	i	i	i	nt
Cc1cccc(NC(=O)c2nc[nH]c2C(=O)N(C)CCO)c1	nt	nt	i	i	nt	nt
O=C(Nc1nccs1)[C@@H]1CC=C[C@@H]2CCN(Cc3ccccc3)C(=O)[C@@H]21	i	i	i	i	68.2	nt
COc1ccccc1C(=O)NCCC(=O)N(C)CC(=O)Nc1ccc(N2CCOCC2)cc1	i	i	i	i	i	nt
CC1=C(C(=O)N(C(C)C)C(C)C)CC(CC(=O)NCCc2ccccn2)C(=O)N1Cc1ccc(F)cc1 (stereo unspecified)	nt	nt	38	i	nt	nt
CN1c2ccccc2C(O)=C(C(=S)Nc2ccccc2)S1(=O)=O	i	i	i	i	i	i
CCN(CC)C(=O)[C@H]1C[C@@H]2[C@H](C[C@@H](c3ccccc3)[C@H]1C)N(c1ccc(F)cc1)C(=O)N2C/C=C(\C)CCC=C(C)C	nt	nt	i	i	nt	nt
COc1ccc(-c2n[nH]c(C)c2-c2ccc(Cl)cc2)c(O)c1OC	i	i	i	54	i	i
CN(CC(=O)Nc1ccc(F)cc1)C(=O)c1cn(-c2ccccc2)nc1-c1cccs1	i	i	i	51	i	nt
CN(CCOc1ccc(Cl)cc1)C(=O)Cc1ccc(S(=O)(=O)N2CCOCC2)s1	i	i	i	i	i	nt
O=C(CN1CCCCC1)Nc1nnc(-c2ccc([N+](=O)[O-])cc2)s1	i	i	i	i	58	i
Cc1c(C(=O)Nc2ccc3nc(N4CCOCC4)sc3c2)oc2ccccc12	i	i	i	i	i	nt
CCOC(=O)Cc1cn(C(=O)OC(C)(C)C)c2ccccc12	i	i	i	i	i	nt
OC(c1ccccc1)(c1ccccc1)C1CCN(CCCOc2ccc(F)cc2)CC1	nt	nt	39	i	nt	nt
CSc1ccc(CN2CCC(CO)(Cc3ccc(Cl)cc3)CC2)cc1	i	i	i	i	i	30
Cc1ccc(S(=O)(=O)N2CCCc3ccccc32)cc1C	30	i	i	i	i	i
COc1cccc(S(=O)(=O)NCc2ccc(C(=O)Nc3ccc(Cl)c(Cl)c3)cc2)c1	42	i	i	i	i	i
Cn1c(=O)c(=O)n(C)c2cc(S(=O)(=O)N3CCN(Cc4ccccc4)CC3)ccc21	i	i	i	i	i	i
CCCCN(CC)CCCNC(=O)C1CCN(c2ncnc3c2sc2cccc(F)c23)CC1	i	i	i	i	62	i
CC(C)Nc1nc(NC(C)(C)C)nc(Oc2ccc(=O)n(C)n2)n1	i	i	39	i	i	i
O=C(c1ccco1)N1CCC(c2nc(-c3ccc(F)cc3)no2)CC1	i	i	i	i	i	i
SMILES	CHO parental Ca	OX1R antag-1	TAAR1 agonist	TAAR1 antag	OX1R antag-2	GPR7 antag
O=S(=O)(Nc1cccc2ncccc12)c1cccs1	40.1	i	nt	nt	i	i
COc1ccc2c(c1)[nH]c1c(N3CCN(Cc4ccc5c(c4)OCO5)CC3)ncnc12	i	i	i	i	49	i
COc1cccc(/C=N\NC(=O)C2C(=O)NCC2c2ccccc2)c1O (stereo unspecified)	i	i	i	i	i	i
COc1cc(/C=C2\SC(N)=NC2=O)ccc1O	nt	nt	i	i	nt	i
COc1ccc2c3c(cccc13)N(C)N=C2C	i	i	i	i	66	i
CCOC(=O)C1=C(C(=O)OCC)C2N(Cc3ccc(C#N)cc3)c3ccccc3[C@@]23C[C@@H](C(=O)OC)N(S(=O)(=O)c2c(C)noc2C)C3=N1 (stereo partly specified)	nt	nt	i	i	nt	nt
Cc1ccc(C(=O)N2CCN(c3ccc(NC(=O)COc4ccccc4C)cc3)CC2)cc1	i	i	i	55	i	i
CCc1cccc(OCC(=O)Nc2ccc(C)c(S(=O)(=O)N3CCCCCC3)c2)c1	35	i	i	50	i	nt
O=C(Cc1ccc(Cl)cc1)Nc1nc2ccccc2[nH]1	i	i	39	i	i	i
CCn1c(=S)sc2c(=O)n(CC(=O)Nc3ccccc3C(F)(F)F)c(C)nc21	i	i	i	i	i	i
C#CCN(Cc1cccc(F)c1)C(=O)c1nnc2c3cc(F)ccc3n(S(=O)(=O)c3ccc(OC)cc3)c2n1	nt	nt	i	i	nt	nt
O=C(CNc1ccccc1F)Nc1cc(S(=O)(=O)N2CCCCC2)ccc1Cl	i	i	i	i	i	nt
Cc1c(Br)c(O)c(Br)c(O)c1/C=N/n1c(-c2ccccc2)n[nH]c1=S	i	i	nt	nt	43.8	i
CCOc1ccc(S(=O)(=O)NCc2ccncc2)cc1	i	i	i	i	i	21
CCC/C(=C1/c2ccccc2C(=O)N1c1ccccc1)c1ccc2[nH]ccc2c1	i	i	i	58	i	nt
N#Cc1ccc(C(=O)N2CCCC(c3cc(C(=O)NCc4cccnc4)no3)C2)cc1 (stereo unspecified)	nt	nt	i	i	nt	nt
O=C(CCN1C(=O)/C(=C/c2ccc3c(c2)OCO3)SC1=S)Nc1cccc(C(=O)O)c1	i	i	i	i	i	i
CCc1ccc(-c2cc(C)no2)cc1S(=O)(=O)N1CCCN(Cc2ccc(F)cc2)C1	i	i	i	i	i	i
O=C(CN1CCN(S(=O)(=O)c2ccc(Br)cc2)CC1)Nc1ccc2c(c1)OCO2	i	i	i	i	i	31
CCCCc1c(-c2ccccc2OC)ncn1C1CCCCC1	nt	nt	i	i	nt	nt
CC(C)NCc1cc(Br)ccc1OCc1ccccc1	i	i	43	i	i	i
CC(C)C[C@H](NC(=O)c1ccc(Cl)cc1Cl)C(=O)N1CCC[C@H]1C(=O)NCc1ccccc1	nt	nt	i	i	nt	nt
COc1ccc(/C=N/Nc2cc(C)nc(N3CCOCC3)n2)cc1	i	i	i	i	i	i
COc1ccccc1CNC(=O)COC(=O)c1nccnc1N	i	i	i	i	i	i
COCC1CCN(C(=O)c2cc(COc3ccccc3SC)on2)C1 (stereo unspecified)	i	i	i	i	i	i
Clc1ccc2nc3c4ccccc4cnn3c2c1	i	i	i	i	69	i
O=C(COC(=O)c1cc2ccccc2cc1O)Nc1ccccc1F	i	i	i	i	i	nt
